Assays:
parental ACE1 cells = assay: Prostate cancer cells in vitro growth assay, parental ACE1; type: cell-based, canine; conditions: for effect on cell growth (sensitivity): three day growth assay in vitro
Method in brief: (§1)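 Cells were seeded at 3000 cells/well and allowed to adhere overnight at 37°C, 5% CO2. Test compound or staurosporine was prepared as an 8-point, 3-fold DMSO series from a 10 mM stock, giving a final 500-fold dilution of stocks, in triplicate. After 3 days, growth was measured by CellTiter-Glo luminescence, normalised to the DMSO signal (% control), and IC50 was fitted against concentration.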

[1] = tested on: GFP-transfected ACE-1 cells; assay: Prostate cancer cells in vitro growth assay, GFP-transfected ACE-1; type: cell-based, canine; conditions: for effect on cell growth (sensitivity): three day growth assay in vitro
Method in brief: as §1

Rat formalin test = type: in vivo; conditions: 30 mg/kg PO two hours before subplantar formalin; vs vehicle; p<0.05
Method in brief: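 SD rats received test compound at 30 mg/kg or vehicle (0.5% HPMC/1% Tween 80/2.5% DMSO) orally, 2 h before subplantar formalin (0.05 mL, 1%). Hind paw licking time was recorded at 5-minute intervals for 30 minutes, covering the acute and inflammatory phases. Data are the average of two independent experiments with six rats per group per trial.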

[2] = Spontaneous guarding and flinching in prostate model of bone cancer; type: in vivo, mouse; conditions: 30 mg/kg/day in chow from day 14; days 56 and 63; vs vehicle; 2-min observation
[3] = Radiographic assessment of tumor-induced bone remodeling; type: in vivo, mouse
Method in brief: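 In the femoral ACE-1 tumor model, compound-formulated chow (average 30 mg/kg/day) or control chow was given ad libitum from day 14 to study end, n=8/group. Radiographs were taken from day 14 and then every 7 days. In blinded analysis, bone lying outside the normal femur diameter (defined from naïve/sham mice) was traced with a mm-calibrated free-form tool. Mean area was calculated per group.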

[4] = tested on: ACE-1 prostate cancer cells; assay: Radiographic number of cancer cell colonies and overall tumor burden; type: in vivo, mouse
Method in brief: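 In the same chow-dosing femoral tumor model, radiographs of tumor-bearing femurs were analysed blind. Images were split into distal and proximal halves and enlarged. Each colony was numbered and traced, defined as a radio-translucent area bounded by radio-opaque woven bone. Colony number per region and total tumor area per femur were recorded, then averaged per treatment group.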

[5] = tested on: CD68+ macrophages and osteoclasts; assay: CD68+ cells in tumor-bearing bone sections; type: in vivo, mouse
Method in brief: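 Mice received intramedullary femoral injection of GFP+ ACE-1 prostate cancer cells. From day 14 they were given test compound in chow (average 30 mg/kg/day) or control chow ad libitum, n=8/group. At day 65, 20 μm decalcified frozen bone sections were stained with rat anti-mouse CD68 (1:2,000), Cy3 secondary and DAPI. Two 400X confocal images were taken per section from three sections per animal, in GFP+ tumor areas. Blinded counts were made per μm3.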

LNCaP = assay: Prostate cancer cell growth in vitro, LNCaP; type: cell-based; conditions: data not shown
PC-3 = assay: Prostate cancer cell growth in vitro, PC-3; type: cell-based; conditions: data not shown
[6] = tested on: Human osteoclast precursors; assay: Osteoclast differentiation assay; type: cell-based; conditions: six days with CSF-1 and RANKL, up to 10 μM
Method in brief: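 Human osteoclast precursors were cultured at 37°C, 5% CO2, with CSF-1 (33 ng/mL), RANKL (66 ng/mL) and test compound (up to 10 μM) or 0.2% DMSO for 6 days. After a medium change, cells were incubated 1 more day. Supernatant acid phosphatase (TRAP5b) was read at 405 nm. Results are expressed as percent inhibition relative to vehicle with or without CSF-1, from six independent experiments.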

[7] = ref [4],[16],[19]; cited from earlier work
[8] = sustained administration 30 mg/kg/day in chow
[9] = 30 mg/kg/day in chow, distal and proximal ends of femur, vs vehicle, p<0.05
[10] = three day growth assay, CellTiter-Glo

osteoclast differentiation (acid phosphatase activity, TRAP5b) [6]	SMILES	effect on cell growth (sensitivity) (parental ACE1 cells)	effect on cell growth (sensitivity) [1]	hind paw licking time, acute phase (0–5 minutes) (Rat formalin test)	hind paw licking time, inflammatory phase (10–30 minutes) (Rat formalin test)	time spent guarding tumor-bearing limb [2]	extra-periosteal bone formation (periosteal reaction area) ([3]; 30 mg/kg/day in chow from day 14, days 14–63, vs vehicle, p<0.05)	overall radio-opacity of tumor-bearing femur ([3]; 30 mg/kg/day in chow, vs prostate cancer + vehicle)	attenuation of tumor-induced bone remodeling [3, 8]	number of cancer cell colonies [4, 9]	total tumor burden area [4, 9]	attenuation of disease progression [4, 8]	viability of cancer cells in tumor cell colony ([5]; GFP+ prostate cancer cells in bone sections, day 65)	number of CD68+ cells per tissue volume ([5]; day 65 post-tumor cell injection, chronic treatment, vs vehicle, p<0.05)	concentration up to which no effect on cell growth (not sensitive) (parental ACE1 cells; [10]) [µM]	concentration up to which no effect on cell growth (not sensitive) [1, 10] [µM]	effect on prostate cancer cell growth (LNCaP)	effect on prostate cancer cell growth (PC-3)	crossing of the blood brain barrier [7]
–	Cn1c(=O)n(-c2ccc(C(C)(C)C#N)cc2)c2c3cc(-c4cnc5ccccc5c4)ccc3ncc21 [BEZ-235, reference compound]	sensitive	sensitive	–	–	–	–	–	–	–	–	–	–	–	–	–	–	–	–
inhibited	FC(F)(F)c1ccc(CNc2ccc(Cc3c[nH]c4ncc(Cl)cc34)cn2)cn1 [PLX3397]	did not affect	–	analgesic effects	analgesic effects	reduced	significantly reduced	increase	approximately 50%	significantly reduced	significantly reduced	approximately 50%	little effect	significantly reduced	> 10	> 10	did not affect	did not affect	does cross the blood brain barrier
–	CN[C@@H]1C[C@H]2O[C@@](C)([C@@H]1OC)n1c3ccccc3c3c4c(c5c6ccccc6n2c5c31)C(=O)NC4 [staurosporine, reference compound]	sensitive	sensitive	–	–	–	–	–	–	–	–	–	–	–	–	–	–	–	–
